Source: paper PMC8176898 (Journal of the American Chemical Society, 2021)
Numbering of substitutions follows the chain as printed. Numbers in names are those of the source. Values belong to the molecule of their own block, whether it stands above or below them. Ends that are not written are not given here.

B1: Mint2-PARM F520A (domain or fragment, human, UniProt Q99767 364-570, looked up)
chain: EDLIDGIIFAANYLGSTQLLSERNPSKNIRMMQAQEAVSRVKRMQKAAKIKKKANSEGDAQTLTEVDLFISTQRIKVLNADTQETMMDHALRTISYIADIGNIVVLMARRRMPRSASQDCIETTPGAQEGKKQYKMICHVFESEDAQLIAQSIGQAASVAYQEFLRANGINPEDLSQKEYSDIINTQEMYNDDLIHFSNSENCKELQ
B2: semisynthetic Mint2-pPARMSS S458σ (domain or fragment, human, UniProt Q99767 364-570, looked up)
chain: B1 chain with R92K, C120A, C138A, A157F, C203A
modifications: backbone amide-to-ester at S458 (α-hydroxy acid, S458σ)
B3: semisynthetic Mint2-pPARMSS D462δ (domain or fragment, human, UniProt Q99767 364-570, looked up)
chain: B1 chain with R92K, C120A, C138A, A157F, C203A
modifications: backbone amide-to-ester at D462 (α-hydroxy acid, D462δ)
B4: TAMRA-APP_(C-term) probe, (TAMRA)-NNG-QNGYENPTYKFFEQMQN (peptide)
peptide: {TAMRA}-NNGQNGYENPTYKFFEQMQN
B5: Mint2-PARM Y459A (domain or fragment, human, UniProt Q99767 364-570, looked up)
chain: B1 chain with Y96A, A157F
B6: Mint2-PARM L454A (domain or fragment, human, UniProt Q99767 364-570, looked up)
chain: B1 chain with L91A, A157F
B7: human Mint2-PARM Y459A/F520A (hMint2^Y459A/F520A) (domain or fragment, UniProt Q99767 364-570, looked up)
chain: B1 chain with Y96A

How the values were obtained:
[1] = test system: Aβ42 levels, primary cortical neurons (APPswe/PS1ΔE9); experiment: Aβ42 ELISA of conditioned medium of APPswe/PS1ΔE9 neurons; assay type: cell-based, mouse; details: 24 h incubation
[2] = test system: primary cortical neurons (APPswe/PS1ΔE9); experiment: LDH release; details: after 24 h of treatment, TAT-14 10 μM; same conditioned medium as ELISA
[3] = In vitro human plasma stability; assay type: in vitro ADME
How it was run: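 Test peptides incubated in human plasma at 37 °C for up to 24 h. At various time points, peptide was extracted and quantified by UPLC. A buffer-only control was run alongside. Mean ± SEM, n = 3.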

[4] = In vitro hepatic clearance, mouse liver microsomes; assay type: in vitro ADME
primary neurons = experiment: Neuronal cell viability; details: colorimetric readout of metabolic activity
[5] = biological target: T1, human Mint2-PTB-ARM (Mint2-PARM), PARMHis6, residues 364-570 (human, UniProt Q99767 364-570); experiment: fluorescence polarisation
T1 sequence (looked up): B1 chain with A157F

[6] = biological target: B4; experiment: fluorescence polarisation
Mint2-PARM D462A = biological target: T2, Mint2-PARM D462A (human, UniProt Q99767 364-570, D462A); experiment: fluorescence polarisation
T2 sequence (looked up): B1 chain with D99A, A157F

Molecule: C[C@H](NC(=O)Cc1cc(F)cc(F)c1)C(=O)NC(C(=O)OC(C)(C)C)c1ccccc1 (stereo partly drawn) [DAPT, N-[N-(3,5-difluorophenacetyl)-l-alanyl]-s-phenyl-glycine tert-butyl ester, reference compound]
reduction of Aβ42 levels (positive control) ([1]; concentration not given): 47%
LDH release relative to vehicle control (in words) [2]: low LDH levels

half-life (T1/2) in human plasma ([3]; 37 °C, up to 24 h, UPLC read-out, n = 3): < 30 min
half-life ([3]; human): 26 min
microsomal CLint [4]: 15.4 ± 2.5 µL/min/mg
Molecule: NGYENPTYKFFE [APPWT peptide]

Molecule: cyclo(DLATEPAK(Dap)-14 (bicyclic or more) [MiniAp4-14]
reduction of Aβ42 levels relative to vehicle control ([1]; 10 μM, vehicle 0.25% DMSO): did not affect Aβ42 production
adverse effect on cell viability over the concentration curve (in words) (primary neurons): no toxicity

Ki [5]: 4 ± 0.2 µM
Molecule: NGYENPTYKFFE [APPWT peptide (NGYENPTYKFFE; residues 755-766)]

fold decrease in affinity relative to the APPWT peptide [5]: 18 fold
Molecule: NGYENPTYKFAE (peptide, UniProt P05067 755-766, looked up) [APPWT peptide F765A]

binding result [5]: binds
Molecule: NGYENPTWKFFE (peptide, UniProt P05067 755-766, looked up) [APPWT peptide Y762W]

fold decrease in affinity relative to the APPWT peptide [5]: 14 fold
Molecule: NGYENPTYKAFE (peptide, UniProt P05067 755-766, looked up) [APPWT peptide F764A]

Ki [5]: ≥ 500 µM
Molecule: NGYEQPTYKFFE (peptide, UniProt P05067 755-766, looked up) [APPWT peptide N759Q]

binding result [5]: binds
Molecule: NGYENPTYKWFE (peptide, UniProt P05067 755-766, looked up) [APPWT peptide F764W]

fold decrease in affinity relative to the APPWT peptide [5]: 76 fold
Molecule: NGAENPTYKFFE (peptide, UniProt P05067 755-766, looked up) [APPWT peptide Y757A]

binding result [5]: binds
Molecule: NGYENPTYKFWE (peptide, UniProt P05067 755-766, looked up) [APPWT peptide F765W]

Molecule: B1
fold reduction in affinity relative to Mint2-PARM^WT [6]: 45 fold

Molecule: B2
fold reduction in affinity relative to wild type [6]: 14 fold

Molecule: B3
fold reduction in affinity relative to wild type [6]: 25 fold

Molecule: B4
binding result [5]: binds
binding result (Mint2-PARM D462A): binds

Molecule: B5
fold reduction in affinity relative to Mint2-PARM^WT [6]: > 10 fold

Molecule: B6
fold reduction in affinity relative to Mint2-PARM^WT [6]: > 10 fold

Molecule: B7
fold decrease in affinity relative to wild-type Mint2-PARM [6]: 72 fold
